In ChEMBL document CHEMBL1125391, “Syntheses and thymidylate synthase inhibitory activity of the poly-gamma-glutamyl conjugates of N-[5-[N-(3,4-dihydro-2-methyl-4-oxoquinazolin-6-ylmethyl)-N-methylamino ]-2-thenoyl]-L-glutamic acid (ICI D1694) and other quinazoline antifolates” (J Med Chem, 1992):

Tests used:
[1] = biological target: Thymidylate synthase (Mus musculus) (UniProt P07607); assay: Compound was evaluated for fold increase in Thymidylate synthase (TS) inhibition; type: functional
Thymidylate synthase [2] = biological target: T1, Thymidylate synthase (Mus musculus, UniProt P07607); assay: Inhibition of thymidylate synthase, partially purified from L1210 mouse leukemia cells overexpressing TS; type: cell-free; conditions: read-out: Ki app
In short: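 Enzyme partially purified from L1210 mouse leukemia cells that overproduce TS through TS gene amplification. Assayed by the previously described method with (±)-5,10-methylenetetrahydrofolic acid at 200 μM. Apparent Ki was calculated with the Goldstein equation for tight-binding inhibitors.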

Thymidylate synthase [3] = biological target: T1, Thymidylate synthase; assay: Compound was evaluated for inhibition of thymidylate synthase, partially purified from L1210 mouse leukemia cells that overproduce thymidylate synthase due to amplification of TS gene; conditions: read-out: Ki app

Thymidylate synthase (Mus musculus), sequence (P07607 whole entry, looked up): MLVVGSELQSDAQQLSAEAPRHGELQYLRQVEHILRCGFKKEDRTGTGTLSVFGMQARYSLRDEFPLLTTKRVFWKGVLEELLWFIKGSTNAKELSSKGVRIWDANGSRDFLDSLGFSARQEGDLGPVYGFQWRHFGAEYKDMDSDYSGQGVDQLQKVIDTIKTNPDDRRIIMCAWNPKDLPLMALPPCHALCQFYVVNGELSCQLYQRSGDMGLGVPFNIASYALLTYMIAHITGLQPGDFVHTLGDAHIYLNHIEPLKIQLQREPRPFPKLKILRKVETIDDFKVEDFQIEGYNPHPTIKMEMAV
T1 sequence (P07607 whole entry): as the sequence (P07607 whole entry, looked up) above

Question: How did the Fold increase [1] turn out when `Cc1nc(O)c2cc(CN(C)c3ccc(C(=O)N[C@@H](CCC(=O)N[C@@H](CCC(=O)N[C@@H](CCC(=O)N[C@@H](CCC(=O)N[C@@H](CCC(=O)N[C@@H](CCC(=O)O)C(=O)O)C(=O)O)C(=O)O)C(=O)O)C(=O)O)C(=O)O)s3)ccc2n1` was run?
Answer: The Fold increase was 112.

Question: `C#CCN(Cc1ccc2nc(C)[nH]c(=O)c2c1)c1ccc(C(=O)N[C@@H](CCC(=O)O)C(=O)O)c(F)c1` was tested. Which Ki (Thymidylate synthase [2]) did it give?
Answer: Its Ki is 10.4 nM.

Question: `Cc1nc2ccc(CN(C)c3ccc(C(=O)N[C@@H](CCC(=O)O)C(=O)O)s3)cc2c(=O)[nH]1` [RALTITREXED] was tested. Which Ki (Thymidylate synthase [3]) did it give?
Answer: Its Ki is 418 nM.

Question: How did the Ki (Thymidylate synthase [2]) turn out when `Cc1nc2ccc(CN(C)c3ccc(C(=O)N[C@@H](CCC(=O)N[C@@H](CCC(=O)N[C@@H](CCC(=O)N[C@@H](CCC(=O)N[C@@H](CCC(=O)O)C(=O)O)C(=O)O)C(=O)O)C(=O)O)C(=O)O)s3)cc2c(=O)[nH]1` was run?
Answer: The Ki was 3.79 nM.

Question: With `Cc1nc(O)c2cc(CN(C)c3ccc(C(=O)N[C@@H](CCC(=O)N[C@@H](CCC(=O)O)C(=O)O)C(=O)O)s3)ccc2n1` as the molecule, how does the Fold increase [1] read?
Answer: The Fold increase was 17.

Question: How did the Fold increase [1] turn out when `Cc1nc(O)c2cc(CN(C)c3ccc(C(=O)N[C@@H](CCC(=O)N[C@@H](CCC(=O)N[C@@H](CCC(=O)N[C@@H](CCC(=O)N[C@@H](CCC(=O)O)C(=O)O)C(=O)O)C(=O)O)C(=O)O)C(=O)O)s3)ccc2n1` was run?
Answer: Its Fold increase is 110.

Question: What does the source list for `C#CCN(Cc1ccc2nc(C)nc(O)c2c1)c1ccc(C(=O)N[C@@H](CCC(=O)N[C@@H](CCC(=O)O)C(=O)O)C(=O)O)c(F)c1`?
Answer: Fold increase [1]: 18; Ki (Thymidylate synthase [2]): 0.59 nM

Question: How did the Ki (Thymidylate synthase [2]) turn out when `Cc1nc2ccc(CN(C)c3ccc(C(=O)N[C@@H](CCC(=O)N[C@@H](CCC(=O)N[C@@H](CCC(=O)N[C@@H](CCC(=O)N[C@@H](CCC(=O)N[C@@H](CCC(=O)O)C(=O)O)C(=O)O)C(=O)O)C(=O)O)C(=O)O)C(=O)O)s3)cc2c(=O)[nH]1` was run?
Answer: Its Ki is 3.7 nM.

Question: Which Fold increase [1] does the source give for `C#CCN(Cc1ccc2nc(C)cc(Cl)c2c1)c1ccc(C(=O)N[C@@H](CCC(=O)N[C@@H](CCC(=O)N[C@@H](CCC(=O)O)C(=O)O)C(=O)O)C(=O)O)c(F)c1` here?
Answer: The Fold increase was 64.

Question: And the Ki (Thymidylate synthase [2])?
Answer: The Ki was 1 nM.

Question: Which results are given for `Cc1nc(O)c2cc(CN(C)c3ccc(C(=O)N[C@@H](CCC(=O)N[C@@H](CCC(=O)N[C@@H](CCC(=O)N[C@@H](CCC(=O)O)C(=O)O)C(=O)O)C(=O)O)C(=O)O)s3)ccc2n1`?
Answer: Fold increase [1]: 89; Ki (Thymidylate synthase [2]): 4.69 nM

Question: How did the Ki (Thymidylate synthase [2]) turn out when `Cc1nc2ccc(CN(C)c3ccc(C(=O)N[C@@H](CCC(=O)N[C@@H](CCC(=O)N[C@@H](CCC(=O)O)C(=O)O)C(=O)O)C(=O)O)s3)cc2c(=O)[nH]1` was run?
Answer: The Ki was 7.52 nM.

Question: How did the Fold increase [1] turn out when `Cc1nc(O)c2cc(CN(C)c3ccc(C(=O)N[C@@H](CCC(=O)N[C@@H](CCC(=O)N[C@@H](CCC(=O)O)C(=O)O)C(=O)O)C(=O)O)s3)ccc2n1` was run?
Answer: The Fold increase was 56.

Question: How did the Ki (Thymidylate synthase [2]) turn out when `C#CCN(Cc1ccc2nc(C)cc(Cl)c2c1)c1ccc(C(=O)N[C@@H](CCC(=O)O)C(=O)O)c(F)c1` was run?
Answer: Its Ki is 63.7 nM.

Question: With `Cc1nc2ccc(CN(C)c3ccc(C(=O)N[C@@H](CCC(=O)N[C@@H](CCC(=O)O)C(=O)O)C(=O)O)s3)cc2c(=O)[nH]1` as the molecule, how does the Ki (Thymidylate synthase [2]) read?
Answer: The Ki was 24 nM.
